Data published in ChEMBL document CHEMBL1126142, “Potential antitumor agents. 64. Synthesis and antitumor evaluation of dibenzo[1,4]dioxin-1-carboxamides: a new class of weakly binding DNA-intercalating agents” (J Med Chem, 1992).
Calls of active or inactive are those of the source. The calls are words filed in the database; no cut-off is given here.

Legend:
[1] = Lipophilicity (Rm); format: physicochemical; conditions: AMSA internal standard
In short: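 Relative lipophilicity (Rm) was determined chromatographically using 4'-(9-acridinylamino)methanesulfonanilide (AMSA) as internal standard.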

[2] = In vivo the optimal dose administered intraperitoneally to wild-type P388 murine leukemia cells; format: functional, Mus musculus
In short: (§1)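 Mice received 10^6 tumor cells intraperitoneally. After 24 h, drug was given ip as a solution in 0.1 mL 30% v/v EtOH/water on days 1, 5 and 9. The optimal dose is expressed as mg/kg per day. Groups were 6 mice, with tests in duplicate.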

Nucleic Acid = assay: Binding constant to poly[d(A-T)] by displacement of ethidium bromide; format: nucleic-acid assay
P388 [3] = assay: In vivo percentage increase in lifespan with compound after treating wild-type P388 murine leukemia cells with optimal dose; Not active; format: functional, organism-based; conditions: Mus musculus
[4] = Cytotoxicity measured on wild-type P388 murine leukemia cells; format: functional, cell-based; conditions: Mus musculus
In short: (§2)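 A 96-well plate growth-inhibition assay in culture was run with full dose-response curves. IC50 was the drug concentration (μM) reducing cell growth to 50% of untreated controls. Values are means of three determinations. The P388/AMSA subline carries a structurally altered topoisomerase II.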

[5] = In vivo optimal dose administered intraperitoneally to wild-type P388 murine leukemia cells; format: functional, Mus musculus; in short: as §1
P388 [6] = assay: Inhibitory activity against mutant murine leukemia cell line P388/AMSA; format: functional, cell-based; conditions: Mus musculus; in short: as §2
[7] = Percentage increase in lifespan with compound after treating wild-type P388 murine leukemia cells with optimal dose; format: functional, Mus musculus
In short: (§3)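 Mice bearing wild-type P388 leukemia, 10^6 cells inoculated intraperitoneally; drug given ip in 0.1 mL 30% v/v EtOH/water on days 1, 5 and 9, starting 24 h after inoculation. ILS = percentage increase in lifespan of treated over untreated tumor-bearing mice at the optimal dose (mg/kg per day); >20% counted significant. Groups of 6 mice, tests in duplicate.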

[8] = In vivo percentage increase in lifespan with compound after treating wild-type P388 murine leukemia cells with optimal dose; format: functional, Mus musculus; in short: as §3
P388 [9] = assay: Inhibitory activity against P388 murine leukemia cell which is topoisomerase II enzyme and resistant to classical topo II Inhibitors; format: functional, cell-based; conditions: Mus musculus; in short: as §2

| Rm [1] | Log K (Nucleic Acid) | IC50 (P388 [9]) [nM] | Structure (SMILES) | OD [2] [mg/kg] | ILS (P388 [3]) | IC50 [4] [nM] | OD [5] [mg/kg] | IC50 (P388 [6]) [nM] | ILS [7] [%] | ILS [8] [%] |
| --- | --- | --- | --- | --- | --- | --- | --- | --- | --- | --- |
| 0.2 | 5.11 | – | Cc1ccc2c(c1)Oc1cccc(C(=O)NCCN(C)C)c1O2 | 45 | inactive | 3300 | – | – | – | – |
| 0.18 | 5.35 | – | CN(C)CCNC(=O)c1cccc2c1Oc1cc(Br)ccc1O2 | 150 | inactive | 3000 | – | – | – | – |
| 0.13 | 4.9 | – | CN(C)CCCCNC(=O)c1cccc2c1Oc1ccccc1O2 | – | inactive | > 20000 | 150 | – | – | – |
| -0.28 | 5.11 | – | CN(C)CCNC(=O)c1cccc2c1Oc1c(cccc1[N+](=O)[O-])O2 | 20 | inactive | 32 | – | 450 | – | – |
| 0.1 | 5.11 | – | CN(C)CCNC(=O)c1cccc2c1Oc1ccc(Cl)cc1O2 | 100 | inactive | 1600 | – | – | – | – |
| 0.11 | 4.84 | – | CN(C)CCNC(=O)c1ccc2c(c1)Oc1ccccc1O2 | 150 | inactive | 5800 | – | – | – | – |
| -0.68 | 4.48 | – | CN(C)CCNC(=O)c1cccc2c1Oc1c(cccc1C(=O)NCCN(C)C)O2 | 100 | inactive | 720 | – | – | – | – |
| -0.2 | 5.06 | – | CN(C)CCNC(=O)c1cccc2c1Oc1cccc([N+](=O)[O-])c1O2 | 150 | inactive | 2500 | – | – | – | – |
| -0.16 | 5.37 | – | CN(C)CCNC(=O)c1cc([N+](=O)[O-])cc2c1Oc1ccccc1O2 | 225 | inactive | 1700 | – | – | – | – |
| 0.14 | 5.26 | – | Cc1cccc2c1Oc1cccc(C(=O)NCCN(C)C)c1O2 | 45 | inactive | 2100 | – | – | – | – |
| 0.18 | 5.34 | – | CN(C)CCNC(=O)c1cccc2c1Oc1ccc(Br)cc1O2 | 100 | inactive | 1900 | – | – | – | – |
| -0.19 | 5.18 | – | COc1cccc2c1Oc1cccc(C(=O)NCCN(C)C)c1O2 | 100 | inactive | 1600 | – | – | – | – |
| -0.38 | – | 930 | CN(C)CCNC(=O)c1cccc2c1Oc1ncccc1O2 | 65 | inactive | 830 | – | – | – | – |
| 0.21 | 5.15 | – | CN(C)CCNC(=O)c1cccc2c1Oc1cccc(Cl)c1O2 | 100 | inactive | 1300 | – | – | – | – |
| -0.49 | 4.73 | – | CN(C)CCNC(=O)c1cccc2c1Oc1cccnc1O2 | 100 | inactive | 8000 | – | – | – | – |
| 0.25 | – | 830 | CN(C)CCNC(=O)c1cccc2c1Oc1cc(Cl)c(Cl)cc1O2 | 150 | inactive | 5130 | – | – | – | – |
| -1.21 | 6.81 | – | CN(C)CCNC(=O)c1ccc2c(c1)Oc1ccc(C(=O)NCCN(C)C)cc1O2 | 225 | inactive | > 10000 | – | – | – | – |

| Structure (SMILES) | Rm [1] | Log K (Nucleic Acid) | IC50 (P388 [9]) [nM] | OD [2] [mg/kg] | ILS (P388 [3]) | IC50 [4] [nM] | OD [5] [mg/kg] | IC50 (P388 [6]) [nM] | ILS [7] [%] | ILS [8] [%] |
| --- | --- | --- | --- | --- | --- | --- | --- | --- | --- | --- |
| COc1cccc2c1Oc1c(cccc1C(=O)NCCN(C)C)O2 | -0.02 | 5.55 | – | 45 | – | 380 | – | 520 | 45 | – |
| CN(C)CCNC(=O)c1cccc2c1Oc1ccc([N+](=O)[O-])cc1O2 | -0.14 | 5.64 | – | 150 | – | 6000 | – | – | 96 | – |
| CN(C)CCNC(=O)c1cccc2c1Oc1cc([N+](=O)[O-])ccc1O2 | -0.14 | 5.64 | – | 150 | – | 3700 | – | – | 96 | – |
| CN(C)CCNC(=O)c1cccc2c1Oc1ccccc1O2 | 0.01 | 5.05 | – | – | – | 3000 | 150 | 1800 | – | 76 |
| CN(C)CCNC(=O)c1cccc2c1Oc1c(Br)cccc1O2 | -0.01 | 5.23 | – | 100 | – | 210 | – | 730 | 154 | – |
| CN(C)CCNC(=O)c1cccc2c1Oc1c(Cl)cccc1O2 | -0.01 | 5.48 | – | 100 | – | 230 | – | 2600 | 106 | – |
| Cc1cccc2c1Oc1c(cccc1C(=O)NCCN(C)C)O2 | 0.09 | 5.28 | – | 100 | – | 250 | – | 7700 | 144 | – |
